# Test results taken from ChEMBL document CHEMBL2150892, “Neuroprotective Tri- and Tetracyclic BChE Inhibitors Releasing Reversible Inhibitors upon Carbamate Transfer” (ACS Med Chem Lett, 2012).
# The source made the active and inactive calls. The calls are words filed in the database; no cut-off is given here.
# What was measured:
# [1] = Selectivity ratio of IC50 for Electric eel AChE to IC50 for equine serum BChE
# Procedure, shortened: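 Selectivity ratio calculated as IC50(AChE)/IC50(BChE). AChE was from electric eel and BChE from equine serum. Each IC50 is a mean of at least three independent determinations.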
# Cholinesterase [2] = biological target: T1, Cholinesterase (Equus caballus, UniProt P81908); experiment: Inhibition of equine serum BChE using acetylthiocholine as substrate after 2 mins
# Procedure, shortened: (§1)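 Enzyme sources were electric eel AChE and equine serum BChE. Values are means of at least three independent determinations.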
# HT-22 [3] = experiment: Neuroprotective activity against glutamate-induced oxidative stress in mouse HT22 cells assessed as reduction of intracellular ROS formation at 10 uM after 24 hrs by MTT assay; assay type: functional, cell-based
# Procedure, shortened: (§2)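 Murine hippocampal HT-22 cells, which lack ionotropic glutamate receptors, were challenged with extracellular glutamate to cause oxidative (oxytotic) cell death. Compounds were tested at 10 μM and 5 μM against this glutamate-induced toxicity.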
# Cholinesterase [4] = biological target: T1, Cholinesterase; experiment: Time dependent inhibition of equine serum BChE assessed as stability constants of inhibitor-enzyme complex using acetylthiocholine as substrate after 60 mins
# [5] = Antioxidant activity assessed as trolox equivalents of peroxyl radical scavenging activity by ORAC assay; assay type: functional
# Procedure, shortened: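 ORAC assay: measures how well each compound protects fluorescein from destruction by peroxyl radicals. Capacity is expressed as trolox equivalents, with trolox as the reference.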
# [6] = biological target: Acetylcholinesterase (Electrophorus electricus) (UniProt O42275); experiment: Time dependent inhibition of Electric eel AChE assessed as stability constants of inhibitor-enzyme complex using acetylthiocholine as substrate at 10 to 50 nM after 60 mins
# [7] = biological target: Acetylcholinesterase (Electrophorus electricus) (UniProt O42275); experiment: Inhibition of Electric eel AChE using acetylthiocholine as substrate at 100 uM after 2 mins
# Procedure, shortened: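 Enzyme sources were electric eel AChE and equine serum BChE. Values are means of at least three independent determinations. Single-point entries are % inhibition at 100 μM.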
# Acetylcholinesterase [8] = biological target: T2, Acetylcholinesterase (Electrophorus electricus, UniProt O42275); experiment: Inhibition of Electric eel AChE using acetylthiocholine as substrate after 2 mins; procedure, shortened: as §1
# Acetylcholinesterase [9] = biological target: T2, Acetylcholinesterase; experiment: Time dependent inhibition of Electric eel AChE assessed as stability constants of inhibitor-enzyme complex using acetylthiocholine as substrate after 60 mins
# HT-22 [10] = experiment: Neuroprotective activity against glutamate-induced oxidative stress in mouse HT22 cells assessed as reduction of intracellular ROS formation at 5 uM after 24 hrs by MTT assay; assay type: functional, cell-based; procedure, shortened: as §2
# T1 sequence (P81908 whole entry): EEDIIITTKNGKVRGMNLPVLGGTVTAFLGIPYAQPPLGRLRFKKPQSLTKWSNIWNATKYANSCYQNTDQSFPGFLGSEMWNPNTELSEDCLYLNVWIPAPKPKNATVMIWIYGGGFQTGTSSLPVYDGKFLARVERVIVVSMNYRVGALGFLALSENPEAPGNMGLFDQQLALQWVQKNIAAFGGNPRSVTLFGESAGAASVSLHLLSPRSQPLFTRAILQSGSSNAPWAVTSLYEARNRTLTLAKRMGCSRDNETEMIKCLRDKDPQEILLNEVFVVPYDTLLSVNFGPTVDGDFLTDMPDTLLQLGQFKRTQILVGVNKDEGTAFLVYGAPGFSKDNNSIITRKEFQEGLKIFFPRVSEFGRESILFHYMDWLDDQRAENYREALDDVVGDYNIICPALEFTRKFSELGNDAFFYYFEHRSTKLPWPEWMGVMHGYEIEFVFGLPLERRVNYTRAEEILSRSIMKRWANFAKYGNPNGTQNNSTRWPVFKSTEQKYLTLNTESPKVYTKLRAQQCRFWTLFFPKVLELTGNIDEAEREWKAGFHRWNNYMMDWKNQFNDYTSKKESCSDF
# T2 sequence (O42275 whole entry): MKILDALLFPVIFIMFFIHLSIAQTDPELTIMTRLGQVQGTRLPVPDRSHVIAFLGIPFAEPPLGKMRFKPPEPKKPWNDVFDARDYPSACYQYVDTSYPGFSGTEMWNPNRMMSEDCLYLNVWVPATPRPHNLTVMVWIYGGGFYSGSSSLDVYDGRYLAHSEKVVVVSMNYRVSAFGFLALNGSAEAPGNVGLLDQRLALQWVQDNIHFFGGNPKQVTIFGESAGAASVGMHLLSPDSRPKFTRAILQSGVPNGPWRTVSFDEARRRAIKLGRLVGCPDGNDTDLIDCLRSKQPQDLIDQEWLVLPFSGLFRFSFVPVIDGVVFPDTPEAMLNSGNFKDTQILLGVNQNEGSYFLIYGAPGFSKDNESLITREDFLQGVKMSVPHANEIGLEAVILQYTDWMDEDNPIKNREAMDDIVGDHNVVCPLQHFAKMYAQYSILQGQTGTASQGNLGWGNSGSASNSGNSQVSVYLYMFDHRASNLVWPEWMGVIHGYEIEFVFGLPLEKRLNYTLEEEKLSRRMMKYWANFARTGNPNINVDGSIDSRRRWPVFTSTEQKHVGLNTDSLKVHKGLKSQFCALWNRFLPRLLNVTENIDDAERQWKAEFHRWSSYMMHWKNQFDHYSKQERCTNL
# Sequence of Acetylcholinesterase (Electrophorus electricus) (O42275 24-633 limits assumed): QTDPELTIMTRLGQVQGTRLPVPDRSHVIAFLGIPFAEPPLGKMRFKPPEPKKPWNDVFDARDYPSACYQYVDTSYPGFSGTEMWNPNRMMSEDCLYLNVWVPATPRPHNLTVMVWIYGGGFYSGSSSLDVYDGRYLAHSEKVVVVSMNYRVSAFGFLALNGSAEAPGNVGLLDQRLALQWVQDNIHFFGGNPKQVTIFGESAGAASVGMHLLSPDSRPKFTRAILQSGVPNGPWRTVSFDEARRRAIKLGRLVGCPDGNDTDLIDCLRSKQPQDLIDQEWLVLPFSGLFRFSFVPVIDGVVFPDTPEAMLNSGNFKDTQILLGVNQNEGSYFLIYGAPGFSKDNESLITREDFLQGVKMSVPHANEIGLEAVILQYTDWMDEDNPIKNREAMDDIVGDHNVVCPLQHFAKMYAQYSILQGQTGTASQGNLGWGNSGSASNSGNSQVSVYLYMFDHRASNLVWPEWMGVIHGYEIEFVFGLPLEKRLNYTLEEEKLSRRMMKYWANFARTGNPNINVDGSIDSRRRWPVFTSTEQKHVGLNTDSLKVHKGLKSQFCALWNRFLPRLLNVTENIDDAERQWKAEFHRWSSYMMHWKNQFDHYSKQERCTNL
SMILES,Ratio IC50 [1],IC50 (Cholinesterase [2]; read-out: IC50) [µM],Activity (HT-22 [3]),Ki (Cholinesterase [4]) [µM],Ratio [5],inhibition [6],inhibition [7],IC50 (Acetylcholinesterase [8]; read-out: IC50) [µM],IC50 (Acetylcholinesterase [8]; read-out: pIC50 (converted)) [µM],Ki (Acetylcholinesterase [9]) [µM],IC50 (Cholinesterase [2]; read-out: pIC50 (converted)) [µM],Activity (HT-22 [10])
CC(C)c1ccc(NC(=O)Oc2ccc3c(c2)CN2CCCC2N3C)cc1 (configuration not stated),> 66.6,3,,,,,,,,,,
CCCCCCCNC(=O)Oc1ccc2c(c1)CN1CCc3ccccc3C1N2C (configuration not stated),> 15000,0.06,Active,0.0127,0.3,inactive,inactive,,,,,
CCCCCCCNC(=O)Oc1ccc2c(c1)CN1CCCc3ccccc3C1N2C (configuration not stated),> 4000,0.046,Active,,0.86,,,,,,,
CCN(C)C(=O)Oc1ccc2c(c1)CN1CCc3ccccc3C1N2C (configuration not stated),54.2,0.45,inactive,0.275,0.65,,,24.4,234,1.12,24.5,
COc1ccc2c(c1)CN1CCCc3ccccc3C1N2C (configuration not stated),> 6.7,29.7,,,1.2,,,,,,,
COc1cccc(NC(=O)Oc2ccc3c(c2)CN2CCCC2N3C)c1 (configuration not stated),5.3,7.52,,,,,,40.2,,,,
Cc1ccccc1NC(=O)Oc1ccc2c(c1)CN1CCCC1N2C (configuration not stated),16.1,4.11,,,,,,66.3,,,,
CN1c2ccccc2CN2CCCc3ccccc3C21 (configuration not stated),> 8.4,23.7,,,,,,,,,,
CN1c2ccccc2CN2CCCC21 (configuration not stated),3.4,38.9,,,,,,131,,,,
CN1c2ccccc2CN2CCc3ccccc3C21 (configuration not stated),3.3,44,inactive,,0.92,,,145,,,,
CN1c2ccc(O)cc2CN2CCc3ccccc3C21 (configuration not stated),2.5,44.3,Active,,2.87,,,110,,,,Active
COc1ccc2c(c1)CN1CCc3ccccc3C1N2C (configuration not stated),4.2,55.6,,,0.51,,,232,,,,inactive
CC(C)c1ccc(NC(=O)Oc2ccc3c(c2)CN2CCc4ccccc4C2N3C)cc1 (configuration not stated),> 1500,0.131,,,,,,,,,,
CN1c2ccc(O)cc2CN2CCCc3ccccc3C21 (configuration not stated),5.2,7.3,Active,,2.48,,,37.8,,,,Active
CN1c2ccc(O)cc2CN2CCCC21 (configuration not stated),0.75,41,Active,,3.43,,,30.6,30.2,,,Active
COc1cccc(NC(=O)Oc2ccc3c(c2)CN2CCc4ccccc4C2N3C)c1 (configuration not stated),> 900,0.218,,,,,,,,,,
CCCCCCCNC(=O)Oc1ccc2c(c1)CN1CCCC1N2C (configuration not stated),16.6,1.95,Active,,1.03,,,32.3,,,,Active
Cc1ccccc1NC(=O)Oc1ccc2c(c1)CN1CCc3ccccc3C1N2C (configuration not stated),> 1350,0.144,,,,,,,,,,
